Test results published in ChEMBL document CHEMBL1155483, “Anthranilic acid replacements in a niacin receptor agonist” (Bioorg Med Chem Lett, 2010).

What was measured:
[1] = Clearance in mouse plasma; assay type: ADME, organism-based
[2] = Half life in mouse plasma; assay type: ADME, organism-based
[3] = Volume of distribution at steady state in mouse plasma; assay type: ADME, organism-based; conditions: read-out: Vdss
[4] = Cmax in mouse plasma; assay type: ADME, organism-based
[5] = Oral bioavailability in mouse plasma; assay type: ADME, organism-based
[6] = target: Hydroxycarboxylic acid receptor 2 (Homo sapiens) (UniProt Q8TDS4); assay: Displacement of [3H]niacin from human niacin receptor expressed in CHO-KI cells in presence of human serum; assay type: cell-based
Procedure, shortened: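 Membranes from CHO-K1 cells stably expressing the niacin receptor; [3H]niacin displacement titrated with and without added human serum (serum level not stated); the serum shift is given as fold change. Values are means of two independent titrations, with calculated standard errors below 15%.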

[7] = target: Hydroxycarboxylic acid receptor 2 (Homo sapiens) (UniProt Q8TDS4); assay: Displacement of [3H]niacin from human niacin receptor expressed in CHO-KI cells at 25 uM; assay type: cell-based
[8] = Half life in rat plasma; assay type: ADME, organism-based
[9] = Clearance in rat plasma; assay type: ADME, organism-based
[10] = Volume of distribution at steady state in rat plasma; assay type: ADME, organism-based; conditions: read-out: Vdss
[11] = Oral bioavailability in rat plasma; assay type: ADME, organism-based
[12] = Cmax in rat plasma; assay type: ADME, organism-based

Chain of Hydroxycarboxylic acid receptor 2 (Homo sapiens) (Q8TDS4 whole entry): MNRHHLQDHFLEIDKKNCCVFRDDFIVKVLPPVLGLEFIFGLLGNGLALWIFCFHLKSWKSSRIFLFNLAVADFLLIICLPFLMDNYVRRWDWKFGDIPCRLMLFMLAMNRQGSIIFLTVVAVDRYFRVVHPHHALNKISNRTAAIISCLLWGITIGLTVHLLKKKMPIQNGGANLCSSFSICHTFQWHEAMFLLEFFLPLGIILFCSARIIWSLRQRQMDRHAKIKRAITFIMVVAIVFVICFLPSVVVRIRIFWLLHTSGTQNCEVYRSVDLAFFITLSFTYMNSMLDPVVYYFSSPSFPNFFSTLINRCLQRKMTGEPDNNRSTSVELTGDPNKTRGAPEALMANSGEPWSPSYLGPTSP

## O=C(CCc1ccc(-c2ccc(O)cc2)cc1)NC1=C(C(=O)O)CC(c2cccnc2F)CC1 (stereo not drawn)
[1]
  clearance: 5.4 mL/min/kg
[2]
  half-life: 1.8 h
[3]
  Vd: 0.42 L/kg
[4]
  Cmax: 1.2 µM
[5]
  bioavailability: 12%

## C[C@H]1CC(NC(=O)CCc2nc(-c3ccc(O)cn3)no2)=C(C(=O)O)C[C@H]1c1cccc(F)c1
[1]
  clearance: 5.6 mL/min/kg
[2]
  half-life: 3.9 h
[3]
  Vd: 0.76 L/kg
[4]
  Cmax: 0.3 µM
[5]
  bioavailability: 2%

## O=C(CCc1nc(-c2ccc(F)cn2)no1)NC1=C(C(=O)O)CC(c2cc(F)cc(F)c2)CC1 (stereo not drawn)
[6]
  fold change (FC): 30

## O=C(CCc1ccc2cc(O)ccc2c1)NC1=C(C(=O)O)CC(c2cc(F)cc(F)c2)CC1 (stereo not drawn)
[6]
  fold change (FC): > 400

## O=C(CCc1ccc2cc(O)ccc2c1)NC1=C(C(=O)O)CC(c2ccc(F)nc2)CC1 (stereo not drawn)
[6]
  fold change (FC): 90

## NC(Cc1nc(-c2ccc(F)cn2)no1)C(=O)NC1=C(C(=O)O)CCCC1 (stereo not drawn)
[1]
  clearance: 0.5 mL/min/kg
[6]
  fold change (FC): > 400
[2]
  half-life: 14 h
[3]
  Vd: 1.4 L/kg
[4]
  Cmax: 16 µM
[5]
  bioavailability: 87%

## Cn1nccc1C1CCC(NC(=O)CCc2ccc3cc(O)ccc3c2)=C(C(=O)O)C1 (stereo not drawn)
[6]
  fold change (FC): 200

## O=C(CCc1ccc2cc(O)ccc2c1)NC1=C(C(=O)O)CC(c2cccc(F)c2)CC1 (stereo not drawn)
[6]
  fold change (FC): > 400

## O=C(CCc1nc(-c2ccc(F)cn2)no1)NC1=C(C(=O)O)CCCC1
[6]
  fold change (FC): > 400

## Cn1cc(C2CCC(NC(=O)CCc3ccc4cc(O)ccc4c3)=C(C(=O)O)C2)cn1 (stereo not drawn)
[6]
  fold change (FC): > 400

## O=C(CCc1ccc2cc(O)ccc2c1)NC1=C(C(=O)O)CC(c2ccccc2F)CC1 (stereo not drawn)
[6]
  fold change (FC): > 400

## O=C(CCc1ccc2cc(O)ccc2c1)NC1=C(C(=O)O)CC(c2cccnc2F)CC1 (stereo not drawn)
[6]
  fold change (FC): 100

## CCCC1CCC(NC(=O)CCc2ccc3cc(O)ccc3c2)=C(C(=O)O)C1 (stereo not drawn)
[6]
  fold change (FC): > 400

## N#CC1CCC(NC(=O)CCc2ccc3cc(O)ccc3c2)=C(C(=O)O)C1 (stereo not drawn)
[7]
  inhibition: 7%

## O=C(CCc1ccc(-c2ccc(O)cc2)cc1)Nc1ccccc1C(=O)O
[1]
  clearance: 8.7 mL/min/kg
[2]
  half-life: 2.4 h
[3]
  Vd: 0.78 L/kg
[4]
  Cmax: 4 µM
[5]
  bioavailability: 35%

## NC(Cc1nc(-c2ccc(F)cn2)no1)C(=O)NC1=C(C(=O)O)CC(c2cc(F)cc(F)c2)CC1 (stereo not drawn)
[8]
  half-life: 4.8 h
[9]
  clearance: 2.3 mL/min/kg
[6]
  fold change (FC): 30
[10]
  Vd: 2.4 L/kg
[11]
  bioavailability: 44%
[12]
  Cmax: 3.8 µM

## O=C(CCc1nc(-c2ccc(O)cn2)no1)NC1=C(C(=O)O)CCCC1
[1]
  clearance: 2 mL/min/kg
[2]
  half-life: 1.3 h
[3]
  Vd: 0.21 L/kg
[4]
  Cmax: 3.9 µM
[5]
  bioavailability: 13%
